An excerpt weighted towards active compounds, which were near 3.8% of everything screened.
Granule exo inh: blocks lytic granule exocytosis; 360,000 tested, 0.66% active; TALL-104 LAMP-1 surface exposure, flow cytometry; cells stimulated with thapsigargin and PMA; inhibition, % at 10 µM;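 active = inhibition above about 55%, limit read from the data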
B2AR ag: human beta-2 adrenergic receptor agonism by FAP | P07550 | Am2.2-beta2AR cells, FAP receptor internalization, flow cytometry | 340,000 tested, 0.43% active | AID 504454 | response, % (test concentration not listed);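 active = response above a set limit, near 3 SD of response in nonfluorescent compounds, cut at about 42% in these data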
Target sequence (P07550 whole entry, looked up): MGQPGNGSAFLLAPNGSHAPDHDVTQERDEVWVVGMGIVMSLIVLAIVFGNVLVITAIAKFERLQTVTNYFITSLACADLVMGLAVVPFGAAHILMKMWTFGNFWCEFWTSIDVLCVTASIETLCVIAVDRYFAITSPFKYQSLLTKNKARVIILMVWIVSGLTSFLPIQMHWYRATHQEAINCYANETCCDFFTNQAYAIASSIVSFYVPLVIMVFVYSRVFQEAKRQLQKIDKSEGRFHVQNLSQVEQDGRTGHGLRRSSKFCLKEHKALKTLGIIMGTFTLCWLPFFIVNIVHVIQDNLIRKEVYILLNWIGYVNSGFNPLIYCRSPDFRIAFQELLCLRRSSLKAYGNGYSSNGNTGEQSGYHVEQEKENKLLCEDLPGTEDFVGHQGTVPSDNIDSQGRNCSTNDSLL
V-ATPase pHluor: yeast V-ATPase proton transport regulation by pHLuorin; S. cerevisiae, pHLuorin cytosolic pH fluorescence; response, % at 10 µM; 350,000 tested, 0.37% active; AID 504577; in the data active = response mostly above about 7.3%, no sharp cut-off; inactive = mostly below about 5.4%; also: actives read high
rCAG RNA binder: binds r(CAG) RNA repeats. r(CAG) RNA repeat, TO-PRO-1 dye displacement fluorescence. inhibition, % at 3 µM. 370,000 tested, 1.3% active;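 active = inhibition above the plate cutoff, the mean of all test compounds on that plate plus 3 SD, cut at about 35% in these data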;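 also: higher means more dye released from RNA so lower well fluorescence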
MPTP inh: inhibitors of mitochondrial permeability transition pore; 360,000 tested, 1.4% active; AID 602449; inhibition, % at 10 µM; isolated mouse mitochondria, Ca2+ swelling absorbance, 30 min;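 active = inhibition of 50% or more, scaled per plate between neutral and stimulator controls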
T cell modulator: T cell immune modulation candidate. 2C CD8+ T cell-vesicle binding, flow cytometry; active compounds read low. response (vesicle binding), % at 7 µM. 330,000 tested, 0.068% active. AID 2052;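 active = response, share of CD8 T cells binding vesicles, and their 90th percentile fluorescence all below set limits, cut at about 80% in these data, passing the limit was not always enough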;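 also: values below 100% mean blocked vesicle binding to the CD8+ T cells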
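material = purified 2C TCR transgenic mouse naive CD8+ T cells | controls = Unloaded micro-vesicles (low), QL9 vesicles with 0.7% DMSO (high) | detection = cytometric PE anti-B7-1 and Alexa647 anti-CD8 signals after 1% paraformaldehyde fixation | incubation = binding step 1.5 h, 37 °C, antibody labelling 20 min, ice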
Rh123 counter: membrane potential counter-screen of mitochondrial pore inhibitors; shares compounds with MPTP inh; isolated mitochondria, Rhodamine 123 fluorescence; inhibition, % at 10 µM; 5,000 tested, 78% active; AID 624504; in the data active = inhibition above about 22%
MPTP swell DR: dose response confirmation of mitochondrial permeability transition pore inhibitors; IC50, µM; isolated mitochondria swelling, absorbance; 780 tested, 58% active; shares compounds with MPTP inh; in the data active = IC50 below about 20 µM
MPTP cs DR: MPTP inhibitor counter-screen activity, dose response; shares compounds with MPTP inh; isolated mitochondria counterscreen, fluorescence read-out; IC50, µM; 780 tested, 49% active; AID 651564; in the data active = IC50 below about 80 µM
Hits are given with their value; - = inactive; . = not tested or not shown; ! = a repeat was not active.

SMILES | Granule exo inh | B2AR ag | V-ATPase pHluor | rCAG RNA binder | MPTP inh | T cell modulator | Rh123 counter | others
CN1C(=O)C[C@@](C#N)(C(=O)NCCc2ccccc2)[C@H]1c1ccccc1 | . | . | . | - | . | . | .
CCC(C)c1ccc2oc(-c3ccc(NC(=O)Cn4cnc5c(=O)n(C)c(=O)n(C)c54)cc3)nc2c1 (configuration not stated) | - | - | - | - | 84 | - | - | MPTP swell DR=-;MPTP cs DR=41
O=C(c1ccc(F)cc1Cl)N1CCCC(c2nc(-c3cccs3)no2)C1 (configuration not stated) | . | . | . | - | . | . | .
O=C(Nc1nc2ncccn2c1-c1ccc(F)c(F)c1)C1CC1 | . | . | . | - | . | . | .
O=C(CN(Cc1ccc(Br)cc1)S(=O)(=O)c1ccccc1)NCc1cccnc1 | - | - | - | - | - | - | .
CCOc1cc(/C=C2\N=C(SC)SC2=O)cc([N+](=O)[O-])c1OC(C)=O | - | - | - | . | - | - | .
O=C(NCc1ccccn1)Nc1cccc(Cl)c1 | - | - | - | - | - | - | .
Cc1cc(N2C(=O)C(O)=C(C(=O)c3cc4ccccc4o3)C2c2ccc(OC(C)C)cc2)no1 (configuration not stated) | - | - | - | - | - | - | .
CC(C)N1CC2(CC(c3ccc(Cl)cc3Cl)=NO2)CN1C(=O)c1ccc(C(C)(C)C)cc1 (configuration not stated) | - | . | - | - | 52 | . | - | MPTP swell DR=8.8;MPTP cs DR=29
COC(=O)[C@]12C[C@H](CC(=O)NCC3CCCCC3)C(=O)N(Cc3ccc(Cl)cc3Cl)C1=C[C@H](COCc1ccccc1)O[C@@H]2C | . | . | . | - | . | . | .
c1ccc(Nc2ncnc3sc4c(c23)CCC4)cc1 | - | - | . | - | - | - | .
CN(C)c1ccc(/C=C/c2ccc3ccccc3[n+]2C)cc1 | - | - | - | - | 109 | - | 68
N#Cc1cccc(NC(=O)COc2ccc(-n3ccnc3)cc2)c1 | - | - | - | - | 62.1 | - | - | MPTP swell DR=-;MPTP cs DR=18.8
CCOc1ccc(NC(=S)c2ccncc2)cc1 | - | - | - | - | 55.9 | - | - | MPTP swell DR=18.9;MPTP cs DR=31.4
CC1CC1C(=O)N1CCC(Oc2cccnc2)CC1 (configuration not stated) | . | . | . | - | . | . | .
CN1CCN(/N=C/c2ccc(N(c3ccccc3)c3ccccc3)cc2)CC1 | - | - | - | - | 81.3 | - | -
Cc1ccc(Oc2ccc(OCC(=O)Nc3ccncc3)cc2)cc1 | - | . | . | - | 108.0 | - | 103.3
O=c1cc(C(F)(F)F)[nH]c2c(C(F)(F)F)cccc12 | - | - | - | . | 64 | - | 98
CC(C)Cn1c(/C=C/c2ccccc2)nc2ccccc21 | - | - | - | - | - | - | .
COC(=O)[C@]12C[C@H](CC(=O)N3CCOCC3)C(=O)N(Cc3ccco3)C1=C[C@H](C(C)(C)C)O[C@@H]2C | . | . | . | - | . | . | .
Cc1cccc(N(O)C(=O)Nc2cccc(Cl)c2)c1 | - | - | - | - | 64.4 | - | 83.8
CC1(C)CC1C(=O)Nc1ccc([N+](=O)[O-])cc1Br (configuration not stated) | - | - | - | - | - | - | .
CCOC(=O)c1cnn(-c2sc(C(=O)OCC)c(C)c2C(=O)OCC)c1N | - | - | . | - | 88 | - | 74
O=C(NNC(=O)c1cc(-c2ccccc2)nc2ccccc12)Nc1cccc(Cl)c1 | - | - | - | - | - | - | .
COC(=O)[C@]12C[C@H](CC(=O)NCc3ccc(C)o3)C(=O)N(Cc3cccc4ccccc34)C1=C[C@H](COCc1ccccc1)O[C@@H]2C | . | . | . | - | . | . | .
SMILES | Granule exo inh | B2AR ag | V-ATPase pHluor | rCAG RNA binder | MPTP inh | T cell modulator | Rh123 counter | others
Cn1c(=O)c2[nH]c(CCCCCCCCc3nc4ccccc4[nH]3)nc2n(C)c1=O | - | - | - | - | 102 | . | 94
COc1cc(NC(=O)C2CCCN(S(=O)(=O)c3ccc(C)c(C)c3)C2)cc(OC)c1 (configuration not stated) | . | . | . | - | . | . | .
O=C(Nc1ccc2oc(-c3ccccc3)nc2c1)c1ccc2c(c1)OCCO2 | - | - | - | - | - | - | .
COc1ccc2c(c1)CN1CN(CC(C)C)S(=O)(=O)CC21 (configuration not stated) | . | . | . | - | . | . | .
COc1ccc(OC)c(C(=O)COC(=O)c2cc(C)oc2C)c1 | - | - | - | - | 60 | - | - | MPTP swell DR=10;MPTP cs DR=-
CCOC(=O)[C@@H](CCc1ccccc1)N[C@@H](C)C(=O)N1CCC[C@H]1C(=O)O | . | . | . | - | . | . | .
O=C(NCc1csc2ccccc12)Nc1cc(Cl)cc(Cl)c1 | - | - | - | - | 86 | - | 76
O=C(Nc1ccc(OC(F)(F)F)cc1)Nc1cccc([N+](=O)[O-])c1 | - | - | - | - | 74.7 | - | 64.2
O=C(Nc1cc(Oc2ccccc2)cc([N+](=O)[O-])c1)C12CC3CC(C1)CC(n1cnc(Cl)n1)(C3)C2 | - | - | - | - | 82 | - | 59
O=C(CCN1C(=O)/C(=C/c2cccc(Br)c2)SC1=S)Nc1cccnc1 | - | - | - | - | 52 | - | - | MPTP swell DR=-;MPTP cs DR=20
CCc1ccc(NC(=O)Nc2ccc3c(c2)N(C)C(=O)CS3)cc1 | - | - | - | - | 56 | - | 70
CC(=O)c1cc(-c2ccccc2)c(=O)n2c1CCC2 | . | . | . | - | . | . | .
O=C(CCCn1c(=O)[nH]c2ccsc2c1=O)N1CCN(Cc2ccc3c(c2)OCO3)CC1 | - | - | - | - | - | - | .
O=C(COC(=O)Cc1c(Cl)cccc1Cl)Nc1ccc(OC(F)(F)F)cc1 | - | - | - | - | 66 | - | 73
Cc1ccc(NC(=O)c2ccc(OC(F)(F)F)cc2)cc1S(=O)(=O)N(C)C | - | - | - | - | 78 | - | 86
O=C(O)c1cc(-c2ccco2)nn1-c1cccc(Cl)c1 | - | - | - | - | - | - | .
CCOc1ccc(C(=O)Nc2sc3c(c2C(=O)OC)CC(C)(C)NC3(C)C)cc1 | - | - | - | - | 85 | - | - | MPTP swell DR=20;MPTP cs DR=-
COc1ccc(-c2nc3cc(NC(=O)c4ccc5c(c4)OCO5)ccc3o2)cc1 | - | - | - | - | - | - | .
CCCCN1C(=O)c2ccc(C(=O)Nc3cccc(C)c3C)cc2C1=O | - | - | - | - | - | - | .
CCc1ccc(NC(=O)C2(c3ccccc3)CC2(Cl)Cl)cc1 (configuration not stated) | - | - | - | - | 53 | - | 72
CC(C)(C)C1=Nn2c(nnc2-c2ccc(C(C)(C)C)cc2)SC1 | . | . | . | - | . | . | .
CCCCNS(=O)(=O)/C=C/c1ccc(F)cc1CNC(=O)OC(C)(C)C | . | . | . | - | . | . | .
CC(C)(C)OC(=O)NCc1cc(F)ccc1/C=C/S(=O)(=O)NCc1ccccc1 | . | . | . | - | . | . | .
O=C1c2c(O)ccc(O)c2C(=O)c2c(NCCNCCO)ccc(NCCNCCO)c21 | - | - | - | 54! | 106! | - | -
COc1ccc(NS(=O)(=O)c2ccc3[nH]c(=O)[nH]c3c2)cc1 | - | - | - | - | - | - | .
Cc1cc(C)cc(C(=O)OCCN(C)C2CN(Cc3cn(Cc4cccc(F)c4)nn3)S(=O)(=O)C2)c1 (configuration not stated) | . | . | . | - | . | . | .
